{"source": "ChEMBL document CHEMBL1799956", "about": "“Convergent synthesis and biological evaluation of 2-amino-4-(3',4',5'-trimethoxyphenyl)-5-aryl thiazoles as microtubule targeting agents” (J Med Chem, 2011)", "key": {"HL-60": {"test_system": "HL-60", "experiment": "Antiproliferative activity against human HL60 cells assessed as growth inhibition after 72 hrs by MTT assay", "type": "functional, cell-based", "conditions": "HL-60, 72 h"}, "MCF7": {"test_system": "MCF7", "experiment": "Antiproliferative activity against human MCF7 cells assessed as growth inhibition after 72 hrs by MTT assay", "type": "functional, cell-based", "conditions": "MCF7, 72 h"}, "LoVo": {"test_system": "LoVo", "experiment": "Antiproliferative activity against human LoVo cells assessed as growth inhibition after 72 hrs by MTT assay", "type": "functional, cell-based"}, "CCRF-CEM [1]": {"test_system": "CCRF-CEM", "experiment": "Antiproliferative activity against human CEM cells assessed as growth inhibition after 72 hrs by MTT assay", "type": "functional, cell-based"}, "[2]": {"experiment": "Antiproliferative activity against human taxol-resistant A549-T12 cells assessed as growth inhibition after 72 hrs by MTT assay", "type": "functional, cell-based", "conditions": "A549, 72 h"}, "Tubulin (Homo sapiens) [3]": {"biological_target": "T1, Tubulin (Homo sapiens) (UniProt P68371+Q9H4B7+P0DPH7+P68366+Q13509+Q71U36+P04350+Q3ZCM7+P07437+P68363+Q9BQE3+Q6PEY2+Q13885+Q9BVA1+Q9BUF5)", "experiment": "Induction of microtubule disassembly with spherical morphology in human HeLa cells at 10 nM after 24 hrs using DAPI-staining by fluorescence microscopy", "type": "cell-based", "method_in_brief": "(§1)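 HeLa cells were exposed to 10 or 100 nM compound for 24 or 48 h, then fixed. Microtubules were stained with FITC-conjugated anti-β-tubulin antibody and imaged by confocal/fluorescence microscopy at 60× magnification.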"}, "Tubulin (Homo sapiens) [4]": {"biological_target": "T1, Tubulin (Homo sapiens)", "experiment": "Induction of microtubule disassembly in human HeLa cells assessed as complete loss of microtubules at 100 nM after 24 hrs using DAPI-staining by fluorescence microscopy", "type": "cell-based", "method_in_brief": "as §1"}, "HeLa [5]": {"test_system": "HeLa", "experiment": "Induction of morphological changes in human HeLa cells assessed as appearance of giant interphase with multiple nuclei of different sizes at 100 nM after 24 hrs using phalloidintetramethylrhodamine B isothiocyanate staining by microscopy", "type": "functional, cell-based", "method_in_brief": "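HeLa cells were incubated with compound for 24 h. F-actin was stained with a phalloidin–tetramethylrhodamine B isothiocyanate conjugate and nuclei were counterstained with DAPI. Cells were then examined by fluorescence microscopy.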"}, "HeLa [6]": {"test_system": "HeLa", "experiment": "Cell cycle arrest in human HeLa cells assessed as increase of cell population at G2/M phase at 1 to 100 nM after 48 hrs using propidium iodide staining by flow cytometry", "type": "functional, cell-based"}, "HeLa [7]": {"test_system": "HeLa", "experiment": "Cell cycle arrest in human HeLa cells assessed as decrease of cell population at G1 phase at 1 to 100 nM after 48 hrs using propidium iodide staining by flow cytometry", "type": "functional, cell-based"}, "HeLa [8]": {"test_system": "HeLa", "experiment": "Cell cycle arrest in human HeLa cells assessed as decrease of cell population at S phase at 1 to 100 nM after 48 hrs using propidium iodide staining by flow cytometry", "type": "functional, cell-based"}, "Jurkat [9]": {"test_system": "Jurkat", "experiment": "Cell cycle arrest in human Jurkat cells assessed as decrease of cell population at S phase at 1 to 100 nM after 48 hrs using propidium iodide staining by flow cytometry", "type": "functional, cell-based"}, "HeLa [10]": {"test_system": "HeLa", "experiment": "Induction of cell cycle arrest at G2/M phase in human HeLa cells assessed as decrease in phosphorylated Cdc2(Y15) expression at 10 to 100 nM after 48 hrs by Western blot analysis", "type": "functional, cell-based", "method_in_brief": "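Immunoblot of HeLa lysates after 24 or 48 h of compound treatment at the indicated concentrations. Probed for cyclin B1, p-Cdc2 Y15 and Cdc25c. Slower-migrating Cdc25c bands were taken as a change in phosphorylation.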"}, "HeLa [11]": {"test_system": "HeLa", "experiment": "Induction of apoptosis in human HeLa cells assessed as increase in annexin-V positive cells after 24 hrs by annexin-V-FITC and propidium iodide staining based flow cytometry", "type": "functional, cell-based", "method_in_brief": "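Biparametric flow cytometry after annexin-V immunolabelling plus propidium iodide, separating live, early apoptotic, late apoptotic and necrotic cells; HeLa incubated for 24 or 48 h.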"}, "HeLa [12]": {"test_system": "HeLa", "experiment": "Induction of apoptosis in human HeLa cells assessed as increase in mitochondrial ROS production at 100 nM after 48 hrs using hydroethidine staining by flow cytometry", "type": "functional, cell-based"}, "HeLa [13]": {"test_system": "HeLa", "experiment": "Induction of apoptosis in human HeLa cells assessed as decrease in Bcl2 expression at […] after 24 hrs by Western blot analysis", "type": "functional, cell-based", "method_in_brief": "(§2)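 Treated HeLa whole-cell lysates separated by SDS-PAGE and immunoblotted for PARP cleavage, Bcl-2, Bax, pro-caspase-9 and pro-caspase-2.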"}, "HeLa [14]": {"test_system": "HeLa", "experiment": "Induction of apoptosis in human HeLa cells assessed as decrease in Bcl2 expression at […] after 48 hrs by Western blot analysis", "type": "functional, cell-based", "method_in_brief": "as §2"}, "HeLa [15]": {"test_system": "HeLa", "experiment": "Induction of apoptosis in human HeLa cells assessed as decrease in Bax expression at […] after 24 hrs by Western blot analysis", "type": "functional, cell-based", "method_in_brief": "as §2"}, "HeLa [16]": {"test_system": "HeLa", "experiment": "Induction of apoptosis in human HeLa cells assessed as DNA condensation at 10 uM after 24 to 48 hrs using Giemsa's staining by microscopic analysis", "type": "functional, cell-based", "method_in_brief": "(§3)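 HeLa treated 48 h, Giemsa stained and examined by light microscopy at 60× magnification.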"}, "HeLa [17]": {"test_system": "HeLa", "experiment": "Induction of apoptosis in human HeLa cells assessed as multinucleation at 10 uM after 24 to 48 hrs using Giemsa's staining by microscopic analysis", "type": "functional, cell-based", "method_in_brief": "(§4)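 Giemsa staining, then light-microscope examination of cell morphology. HeLa and Jurkat cells were exposed to compound for 24 and 48 h. Magnification 60×.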"}, "HeLa [18]": {"test_system": "HeLa", "experiment": "Induction of apoptosis in human HeLa cells assessed as formation of large cells at 100 uM after 24 to 48 hrs using Giemsa's staining by microscopic analysis", "type": "functional, cell-based", "method_in_brief": "as §3"}, "Jurkat [19]": {"test_system": "Jurkat", "experiment": "Induction of apoptosis in human Jurkat cells assessed as DNA condensation at 10 uM after 24 to 48 hrs using Giemsa's staining by microscopic analysis", "type": "functional, cell-based", "method_in_brief": "as §4"}, "Jurkat [20]": {"test_system": "Jurkat", "experiment": "Induction of apoptosis in human Jurkat cells assessed as DNA condensation at 100 uM after 24 to 48 hrs using Giemsa's staining by microscopic analysis", "type": "functional, cell-based", "method_in_brief": "as §4"}, "Jurkat [21]": {"test_system": "Jurkat", "experiment": "Induction of apoptosis in human Jurkat cells assessed as abnormal mitotic figures at 10 uM after 24 to 48 hrs using Giemsa's staining by microscopic analysis", "type": "functional, cell-based", "method_in_brief": "as §4"}, "Jurkat [22]": {"test_system": "Jurkat", "experiment": "Induction of apoptosis in human Jurkat cells assessed as formation of large cells at 10 uM after 24 to 48 hrs using Giemsa's staining by microscopic analysis", "type": "functional, cell-based", "method_in_brief": "as §4"}, "Jurkat [23]": {"test_system": "Jurkat", "experiment": "Induction of apoptosis in human Jurkat cells assessed as formation of large cytoplasmic vacuoles at 100 uM after 24 to 48 hrs using Giemsa's staining by microscopic analysis", "type": "functional, cell-based", "method_in_brief": "as §4"}, "HeLa [24]": {"test_system": "HeLa", "experiment": "Induction of apoptosis in human HeLa cells assessed as reduction in p53 expression at […] after 24 hrs by Western blot analysis", "type": "functional, cell-based", "method_in_brief": "(§5)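 Western blot of HeLa whole-cell lysates, separated by SDS-PAGE and probed with antibodies to p-γH2AX Ser139, p53 and p21waf/cip1. Cells were treated at the indicated concentrations for 24 or 48 h.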"}, "HeLa [25]": {"test_system": "HeLa", "experiment": "Induction of apoptosis in human HeLa cells assessed as reduction in p21 expression at […] after 48 hrs by Western blot analysis", "type": "functional, cell-based", "method_in_brief": "as §5"}, "CCRF-CEM [26]": {"test_system": "CCRF-CEM", "experiment": "Fold resistance, ratio of IC50 for human vinblastine-resistant CEM/VBL100 cells overexpressing P-gp to IC50 for human CEM cells", "type": "functional", "method_in_brief": "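Fold resistance taken as the ratio of IC50 in the resistant line to IC50 in the parental line, each IC50 from dose-response curves of at least three independent experiments.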"}, "A549": {"test_system": "A549", "experiment": "Fold resistance, ratio of IC50 for human taxol-resistant A549-T12 cells to IC50 for human A549 cells", "type": "functional"}}, "note": "Activity calls are given as the source filed them. The rule behind the calls is not given here."}
{"compound": "CCOc1ccc(-c2sc(N)nc2-c2cc(OC)c(OC)c(OC)c2)cc1", "values": [{"measurement": "IC50", "setting": "HL-60", "value": 900, "unit": "pM"}, {"measurement": "IC50", "setting": "MCF7", "value": 44000, "unit": "pM"}, {"measurement": "IC50", "setting": "LoVo", "value": 700, "unit": "pM"}, {"measurement": "IC50", "setting": "CCRF-CEM [1]", "value": 900, "unit": "pM"}, {"measurement": "IC50", "setting": "[2]", "value": 200, "unit": "pM"}, {"measurement": "Activity", "setting": "Tubulin (Homo sapiens) [3]", "value": "Active"}, {"measurement": "Activity", "setting": "Tubulin (Homo sapiens) [4]", "value": "Active"}, {"measurement": "Activity", "setting": "HeLa [5]", "value": "Active"}, {"measurement": "Activity", "setting": "HeLa [6]", "value": "Active"}, {"measurement": "Activity", "setting": "HeLa [7]", "value": "Active"}, {"measurement": "Activity", "setting": "HeLa [8]", "value": "Active"}, {"measurement": "Activity", "setting": "Jurkat [9]", "value": "Active"}, {"measurement": "Activity", "setting": "HeLa [10]", "value": "Active"}, {"measurement": "Activity", "setting": "HeLa [11]", "value": "Dose-dependent effect"}, {"measurement": "Activity", "setting": "HeLa [12]", "value": "Active"}, {"measurement": "Activity", "setting": "HeLa [13]", "value": "inactive"}, {"measurement": "Activity", "setting": "HeLa [14]", "value": "Active"}, {"measurement": "Activity", "setting": "HeLa [15]", "value": "inactive"}, {"measurement": "Activity", "setting": "HeLa [16]", "value": "Active"}, {"measurement": "Activity", "setting": "HeLa [17]", "value": "Active"}, {"measurement": "Activity", "setting": "HeLa [18]", "value": "Active"}, {"measurement": "Activity", "setting": "Jurkat [19]", "value": "Active"}, {"measurement": "Activity", "setting": "Jurkat [20]", "value": "Active"}, {"measurement": "Activity", "setting": "Jurkat [21]", "value": "Active"}, {"measurement": "Activity", "setting": "Jurkat [22]", "value": "Active"}, {"measurement": "Activity", "setting": "Jurkat [23]", "value": "Active"}, {"measurement": "Activity", "setting": "HeLa [24]", "value": "inactive"}, {"measurement": "Activity", "setting": "HeLa [25]", "value": "Active"}, {"measurement": "Ratio IC50", "setting": "CCRF-CEM [26]", "value": 0.9}, {"measurement": "Ratio IC50", "setting": "A549", "value": 2.2}]}
